The text below walks through data of ChEMBL document CHEMBL4513216, “Probing the Open Global Health Chemical Diversity Library for Multistage-Active Starting Points for Next-Generation Antimalarials” (ACS Infect Dis, 2020).

The data set can be described thus: Toxicity liver stage against HepG2, at 10uM. The data set is classed as cell-based. Further details: test concentration 10 uM, cell line HepG2-A16-CD81EGFP. The note with it: human, HepG2-A16-CD81EGFP cells; read-out: INHIBITION
In short, it runs like this: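 Uninfected HepG2-A16-CD81EGFP cells, 3 × 10^3 per well, 1536-well, plated on prespotted compound at 10 μM final, parasite-free screening media added to match infected plates; puromycin 10 μM positive, DMSO 0.5% negative; run in parallel with 48 h PbLuc assay at 37 °C, 5% CO2; viability by CellTiter-Glo luminescence, normalized to controls.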
In the case of `CC(C)c1nc(CN2CCN(C(=O)CN3CCOCC3)CC2)no1`, the cytotoxicity at 10 µM is -7.8%.
Under `O=C(CCn1nc(C(=O)Nc2ccccc2)ccc1=O)Nc1nccs1` stands -2.83%.
Under `COCCn1c(-c2cccc(OC)c2)cnc1NC(=O)NC1CCCC1` stands 12.3%.
Under `CCC(C)CNC(=O)[C@@H]1CCCN1c1nccc(Nc2ccccc2)n1` (stereo partly drawn) stands 3.57%; under `O=C1CCNc2cc3c(cc2CN1CC1CC1)OCO3`, -5.83%; under `Cc1nc(C(=O)N2CCN(S(C)(=O)=O)CC2)c(-c2ccccc2)s1`, 3.23%.
As to `O=C1CSC(C(F)(F)F)c2c(O)nn(C3CCCC3)c2N1` (stereo not drawn), the cytotoxicity at 10 µM was found to be 3.49%.
In the case of `CC(C)Cn1cnc2ccc(NC(=O)CCCn3cccn3)cc2c1=O`, the cytotoxicity at 10 µM was -4.06%.
For the compound `COc1cccc2sc(OC3CN(C(=O)C4=COCCO4)C3)nc12`, the cytotoxicity at 10 µM was 4.91%.
Consider `CC(C)CCN1C2(CCN(c3ncccn3)C2)c2ccccc2S1(=O)=O` (stereo not drawn), for which the cytotoxicity at 10 µM was found to be 1.35%.
On to `CC(C)N(C)C(=O)C1=NOC2(CCN(C(=O)c3cccn3C)C2)C1` (stereo not drawn), for which the cytotoxicity at 10 µM is -122%.
For `Cc1ccc(C)c(-c2[nH]c3ccccc3c2C(=O)O)c1`, the cytotoxicity at 10 µM amounted to 1.55%.
With `O=C(NCCN1CCNCC1)c1nc2ccccc2c(=O)[nH]1` the figure was 8.19%.
Under `O=C(c1nc(COc2ccc3c(c2)OCO3)no1)N1CCCC1` stands 10.3%; under `O=C1NC(c2ccccc2)=N[C@@]12CC[C@@H]1CN(Cc3ccco3)C[C@@H]12`, -4.34%; under `Cc1nocc1C(=O)N1CCc2c(CN(C)C(C)C)n[nH]c2C1`, -12.3%.
Consider `Cc1ccc(CC(=O)N2Cc3nccn3CC(Cn3cccn3)C2)cc1` (stereo not drawn), for which the cytotoxicity at 10 µM is -10.5%.
As for `Cc1cc(NCCCOC(C)C)c2nncn2n1`, the cytotoxicity at 10 µM came to 6.17%.
In the case of `Cc1cccc(C2(CNC(=O)c3ccnc(N(C)C)c3)CCOCC2)c1`, the cytotoxicity at 10 µM worked out at 2.85%.
As for `Cc1nn(C)cc1S(=O)(=O)NCC(c1ccccc1Cl)N1CCCC1` (stereo not drawn), the cytotoxicity at 10 µM is -1.29%.
As for `O=C(c1cncnc1)N1CCCC(c2nccs2)C1` (stereo not drawn), the cytotoxicity at 10 µM stood at 6.55%.
With `O=C(c1cc[nH]n1)N1CCCC1c1ccccn1` (stereo not drawn) the figure was -22.5%; with `O=S(=O)(c1ccc(F)cc1)N1CCCC(c2nccs2)C1` (stereo not drawn), -6.74%; with `CN1CCc2nc(C3CCCCN3Cc3ccccc3Cl)ncc2C1` (stereo not drawn), -27.7%.
With `Cc1cccc(-c2cccc(CC3(C(=O)O)CCOCC3)c2)c1` the figure was -25.7%; with `CN1CCC(c2cncc(N(C)C)n2)CC1`, -11.5%.
For the compound `Cn1cc(C(O)CNC(=O)c2sccc2OC(F)F)cn1` (stereo not drawn), the cytotoxicity at 10 µM was determined as 0.606%.
`CC(C(=O)NC1CC1)S(=O)(=O)Cc1nc(Cc2ccccc2)no1` (stereo not drawn): the cytotoxicity at 10 µM amounted to 5.42%.
As to `CC(=O)N1CCCC1C(=O)N1CCC(=Cc2cccc(F)c2)CC1` (stereo not drawn), the cytotoxicity at 10 µM amounted to 3.5%.
Turning to `CSCc1cc(F)ccc1CNC(=O)N1CCOCC1`, the cytotoxicity at 10 µM turned out to be 8.06%.
Turning to `CC1CCCN(CCCNC(=O)c2cn(C)nc2-c2cccnc2)C1` (stereo not drawn), the cytotoxicity at 10 µM is -3.24%.
Under `O=C(O)c1cnc2c(cnn2C2CCCC2)c1` stands -8.23%; under `O=C1CCCN1Cc1nnc(SCc2ccc3c(c2)CCC3)o1`, 2.03%.
Under `CCc1noc(CN(Cc2cccs2)C2CC2)n1` stands 1.44%; under `CCOCCNC(=O)c1ccn(S(=O)(=O)c2ccc(C)cc2)c1`, -3.18%; under `CN(C)C(=O)c1ccccc1NC(=O)N(C)Cc1ccccc1O`, -1.03%.
With `CCCN(CC1CC1)C(=O)CN1CCCC1c1cnn(C)c1` (stereo not drawn) the figure was 2.45%; with `NC(=O)Nc1cccc(C(=O)N(Cc2ccc(F)cc2)C2CC2)c1`, -10.1%; with `CCCC(=O)NC(C)(C)Cc1ccccc1OC`, 5.55%.
`N#CCCCn1nnnc1Cc1ccc(Br)cc1`: the cytotoxicity at 10 µM is 1.56%.
With `Cc1ccc(C2CSCCN2C(=O)c2ccoc2C)o1` (stereo not drawn) the figure was 13.8%; with `O=S(=O)(NC1CC1)c1cccc(Br)c1`, -3.52%.
Regarding `CCC[C@@H](NC(N)=O)C(=O)N1CCc2ccccc2CC1`, the cytotoxicity at 10 µM came to 7.79%.
Under `CCC1CN(Cc2ccccc2)CCN1Cc1nnc(C2CCC2)o1` (stereo not drawn) stands -11.2%.
Turning to `CN(C)C(C)(C)CNC(=O)C(C)(C)c1ccccc1F`, the cytotoxicity at 10 µM is -11.2%.
Under `CCOCC1CN(S(=O)(=O)c2cccc(C)c2)Cc2nccn2C1` (stereo not drawn) stands -108%.
For the compound `O=C(c1ccnn1-c1ccc2ccccn12)N1CCOCC1`, the cytotoxicity at 10 µM was -108%.
`CSc1cccc(NC(=O)N2CCCC(CNC(=O)c3ccco3)C2)c1` (stereo not drawn): the cytotoxicity at 10 µM was -2.4%.
Under `CSCC(=O)N1CCc2[nH]nc(-c3ccc4c(c3)OCO4)c2C1` stands -139%; under `C[C@@H]1CN(C(=O)CCc2nncn2C)C[C@@]1(O)C1CCC1`, -4.97%; under `COCCn1ccnc1C1CCN(C(=O)C(O)c2ccc(F)cc2)CC1` (stereo not drawn), 1.73%.
Under `O=C(c1ccc(S(=O)(=O)N2CCNCC2)cc1)N1CCCC(O)C1` (stereo not drawn) stands 8.48%; under `O=C1OC2(CCNCC2)CN1CC(=O)N1CCC1c1cccs1` (stereo not drawn), 4.35%.
For `COCCN(C/C=C/c1ccccc1)Cc1ncc[nH]1`, the cytotoxicity at 10 µM was found to be 7.8%.
Under `O=C(Nc1ccc(F)cc1)C1CNCCN1C(=O)CSc1ccncc1` (stereo not drawn) stands -0.316%.
As to `Cc1ccc2nc(-c3cnc(N)nc3)cc(C(=O)N(C)C)c2c1`, the cytotoxicity at 10 µM came out at 14%.
Under `O=C(NCc1nnc2n1CCC2)c1cn(-c2ccccc2)nn1` stands -2.4%; under `COCCN1CCC(CNc2nccc(-c3cnn(C)c3)n2)CC1`, -130%.
Consider `CC(C)[C@@H]1CN(Cc2cnc(C3CCCCC3)nc2)C[C@H]1C(=O)O`, for which the cytotoxicity at 10 µM is -6.46%.
Under `COCCN(C)C[C@@H]1CN(C(=O)c2ccc(C)c(Cl)c2)C[C@@H]1CO` stands -0.678%; under `CN1CCN(CCCNS(=O)(=O)Cc2ccccc2F)CC1`, -11.1%.
`CCCNC(=O)C(C)Oc1ccc(F)cc1` (stereo not drawn): the cytotoxicity at 10 µM is -3.76%.
Under `COC[C@@]12CC[C@@H](N3CCOCC3)C[C@H]1CCN(c1ncccc1Cl)C2` stands -13.2%.
Take `CC(C)(C)c1ccn(C2(C(=O)O)CCN(c3nccc(N)n3)CC2)n1`: the cytotoxicity at 10 µM is -6.69%.
Under `Cn1cc(C(=O)Nc2cc(F)ccc2OCC2CCCO2)ccc1=O` (stereo not drawn) stands -7.09%; under `c1ccc(Cc2noc(CN3CCOC(Cn4cncn4)C3)n2)cc1` (stereo not drawn), 1.28%.
Under `Cc1nc(C2CCCN2CC(=O)N(C)Cc2ccsc2)no1` (stereo not drawn) stands -8.21%.
Under `CC(C(=O)NCc1ccnc(N2CCCC2)c1)n1cccn1` (stereo not drawn) stands 0.309%; under `COC(=O)c1cc(C(=O)N2CCCCC2C)n(-c2ccccc2)n1` (stereo not drawn), -13.7%; under `CCn1cnnc1C1CCN(C(=O)c2cc3c(s2)CCCC3)CC1`, -1.76%.
Take `CCCc1noc(CCC(=O)N2CCCC2c2ccncc2)n1` (stereo not drawn): the cytotoxicity at 10 µM was -2.42%.
Regarding `c1cnn(-c2ccc(CN3CCCC(Cn4cncn4)C3)cc2)c1` (stereo not drawn), the cytotoxicity at 10 µM was -2.63%.
Under `CCc1n[nH]c(C2CN(Cc3nnc(C4CC4)o3)CCO2)n1` (stereo not drawn) stands -14.3%; under `Cc1nc(CN2CCCC(N(C)Cc3nccn3C)C2)no1` (stereo not drawn), -16.8%.
Under `Cc1nc(C(=O)N2CCCC2c2c(C)nn(C)c2C)cs1` (stereo not drawn) stands -15.8%.
Under `CCOc1ccc(NC(=O)NCc2cccnc2OCC)cc1` stands -8.67%; under `O=C(c1ccc2cc[nH]c2c1)N1CCCN(Cc2cscn2)CC1`, -31.7%; under `Cc1noc(C)c1C(=O)NCC(C)N1CCc2ccccc21` (stereo not drawn), -17.2%.
For the compound `CCn1cc(C(=O)N2CCCC(c3noc(C)n3)C2)cn1` (stereo not drawn), the cytotoxicity at 10 µM worked out at 2.17%.
With `CCn1cc(CN2CCCN(C(=O)c3ccccc3OC)CC2)cn1` the figure was -11.4%; with `Cn1cnnc1C1CCCN(C(=O)c2ccccn2)C1` (stereo not drawn), -8.31%.
With `CCn1cc(CN2CCCN(C(=O)c3cccn3C)CC2)cn1` the figure was -5.85%.
With `CCn1cc(CN2CCCN(C(=O)CCCn3cncn3)CC2)cn1` the figure was -12.5%.
Consider `Cc1cn2c(n1)CCC(NC(=O)c1ccc(CS(C)(=O)=O)o1)C2` (stereo not drawn), for which the cytotoxicity at 10 µM is -5%.
Under `c1cnn(CC2CCCN2Cc2nc(-c3ccoc3)no2)c1` (stereo not drawn) stands -7.07%; under `COC(=O)C(c1cc(F)ccc1F)N(C)C(=O)c1csnn1` (stereo not drawn), 0.144%; under `CC(NC(=O)NCc1ccc(Cl)cc1)c1ccccn1` (stereo not drawn), 3.42%.
In the case of `Cc1nc(C2CCCN(C(=O)c3ccc(N4CCCC4)nc3)C2)no1` (stereo not drawn), the cytotoxicity at 10 µM was -3.06%.
Under `CC(C)(CO)NCc1ccc(OCc2ccc3c(c2)OCCO3)cc1` stands 4.12%.
With `c1nnc(Nc2cncc(C3CCCN3)n2)s1` (stereo not drawn) the figure was 3.58%.
Under `CC(C)N(CC(=O)O)Cc1cccc(Br)c1` stands -8.67%; under `CN(C)C(=O)COCc1nn(C)c2c1CCN(Cc1ccco1)C2`, -131%; under `Cc1nn(C)c(Cl)c1CNCc1cccnc1N1CCN(C)CC1`, -9%.
On to `Cc1ccc(Cc2cnc(C3CCNCC3)cn2)cc1`, for which the cytotoxicity at 10 µM is -31.2%.
On to `O=C(NCCn1nc(C2CCNC2)c2cccnc21)C1CCC1` (stereo not drawn), for which the cytotoxicity at 10 µM is -7.87%.
`CC(C)COC[C@@H]1CC[C@H]2[C@H](CCN2C(=O)c2ccncc2F)O1`: the cytotoxicity at 10 µM is -0.58%.
As to `CNC(=O)[C@H]1C[C@H]2CN(C(=O)Nc3ccc(F)cc3)C[C@@H]1O2`, the cytotoxicity at 10 µM stood at 3.28%.
As for `Cc1cnn(CC2CN(C=C3NN=C(c4occc4C)O3)CCO2)c1` (stereo not drawn), the cytotoxicity at 10 µM was -2.9%.
